# Assay results from ChEMBL document CHEMBL1123340, “Synthesis and analgesic evaluation of 4-(2-heptyloxy)-7-[(Z)-(3-hydroxycyclohexyl)]indole: a caveat on indole-phenol bioisosterism” (1986).
# What was measured:
# Format in all cases: functional
# Mus musculus [1] = test: Compound was tested at a dose of 20 mg/kg administered subcutaneously for a pretreatment time of 60 min for analgesic activity using phenylbenzoquinone (PBQ); conditions: route subcutaneous
# Outline: (§1)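 Mouse phenylbenzoquinone (PBQ) writhing test. Test drug is given sc, ip or iv at the stated pretreatment time before PBQ injection. Mice are placed in individual observation boxes, and total writhes per group are counted over the following 15 min. Vehicle is emulphor/ethanol/saline (1:1:18), diluted from a 1:1 emulphor/ethanol stock, and vehicle-injected controls are run. Result is % inhibition of writhing versus vehicle controls.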
# Mus musculus [2] = test: Compound was tested at a dose of 10 mg/kg administered subcutaneously for a pretreatment time of 60 min for analgesic activity using phenylbenzoquinone (PBQ); conditions: route subcutaneous; outline: as §1
# Mus musculus [3] = test: Inhibition of the Mouse PBQ Writhing at a dose of 5 mg/kg sc after 60 min; conditions: 1 h, route subcutaneous; outline: as §1
# Mus musculus [4] = test: Compound was tested at a dose of 5 mg/kg administered subcutaneously for a pretreatment time of 60 min for analgesic activity using phenylbenzoquinone (PBQ); conditions: route subcutaneous; outline: as §1
# Mus musculus [5] = test: Inhibition of the Mouse PBQ Writhing at a dose of 10 mg/kg sc after 60 min; conditions: 1 h, route subcutaneous; outline: as §1
# Mus musculus [6] = test: Inhibition of the Mouse PBQ Writhing at a dose of 20 mg/kg sc after 60 min; conditions: 1 h, route subcutaneous; outline: as §1
# Mus musculus [7] = test: Compound was tested at a dose of 20 mg/kg administered subcutaneously for a pretreatment time of 15 min for analgesic activity using phenylbenzoquinone (PBQ); conditions: route subcutaneous; outline: as §1
# Mus musculus [8] = test: Compound was tested at a dose of 20 mg/kg administered intraperitoneally for a pretreatment time of 60 min; conditions: route intraperitoneal; outline: as §1
# Mus musculus [9] = test: Compound was tested at a dose of 20 mg/kg administered subcutaneously for a pretreatment time of 120 min for analgesic activity using phenylbenzoquinone (PBQ); conditions: route subcutaneous; outline: as §1
# Mus musculus [10] = test: Inhibition of the Mouse PBQ Writhing at a dose of 20 mg/kg ip afer 60 min; conditions: 1 h, route intraperitoneal; outline: as §1
# Mus musculus [11] = test: Inhibition of the Mouse PBQ Writhing at a dose of 20 mg/kg sc after 120 min; conditions: 2 h, route subcutaneous; outline: as §1
# Mus musculus [12] = test: Inhibition of the Mouse PBQ Writhing at a dose of 20 mg/kg iv afer 30 min; conditions: 0.5 h; outline: as §1
# Mus musculus [13] = test: Compound was tested at a dose of 20 mg/kg administered intravenously for a pretreatment time of 10 min; conditions: route intravenous; outline: as §1
# Mus musculus [14] = test: Inhibition of the Mouse PBQ Writhing at a dose of 20 mg/kg iv afer 10 min; outline: as §1
# Mus musculus [15] = test: Compound was tested at a dose of 20 mg/kg administered intraperitoneally for a pretreatment time of 20 min for analgesic activity using phenyl benzoquinone; conditions: route intraperitoneal; outline: as §1
# Mus musculus [16] = test: Inhibition of the Mouse PBQ Writhing at a dose of 20 mg/kg ip afer 20 min; conditions: route intraperitoneal; outline: as §1
# Mus musculus [17] = test: Inhibition of the Mouse PBQ Writhing at a dose of 20 mg/kg sc after 15 min; conditions: 0.25 h, route subcutaneous; outline: as §1
Structure (SMILES),Analgesic activity (Mus musculus [1]),Analgesic activity (Mus musculus [2]),inhibition in vivo at 5 mg/kg (Mus musculus [3]) [%],Analgesic activity (Mus musculus [4]),inhibition in vivo at 10 mg/kg (Mus musculus [5]) [%],inhibition in vivo at 20 mg/kg (Mus musculus [6]) [%],Analgesic activity (Mus musculus [7]),Analgesic activity (Mus musculus [8]),Analgesic activity (Mus musculus [9]),inhibition in vivo at 20 mg/kg (Mus musculus [10]) [%],inhibition in vivo at 20 mg/kg (Mus musculus [11]) [%],inhibition in vivo at 20 mg/kg (Mus musculus [12]) [%],Analgesic activity (Mus musculus [13]),inhibition in vivo at 20 mg/kg (Mus musculus [14]) [%],Analgesic activity (Mus musculus [15]),inhibition in vivo at 20 mg/kg (Mus musculus [16]) [%],inhibition in vivo at 20 mg/kg (Mus musculus [17]) [%]
CCCCCC(C)Oc1ccc([C@H]2CCC[C@@H](O)C2)c(O)c1 (some centres undefined),2.9,15.3,29.2,23.8,54.5,91.4,,,,,,,,,,,
CCCCCC(C)Oc1ccc([C@H]2CCC[C@@H](O)C2)c2[nH]ccc12 (some centres undefined),27.2,,,,,0,16.7,29.2,32.4,0,0,0,24.8,20.3,24.4,10,21.6
